The record followed here is ChEMBL document CHEMBL1143876, “Synthesis, analgesic, anti-inflammatory, and antimicrobial activity of some novel pyrimido[4,5-b]quinolin-4-ones” (2008).

Broadly, the inhibition in vivo is the relative decrease from the control value, in per cent. Read a low inhibition in vivo as a weak effect.

For assay [1], the system named is Rattus norvegicus. In words: Antiinflammatory activity against carrageenan-induced paw edema in Sprague-Dawley rat at 10 mg/kg, po after 4 hrs. It counts as functional. The essentials:
(§1)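 Adult male rats, 150–180 g, six per group. Oral dose 1 h before 0.1 ml 1% carrageenin sc into the left hind footpad: test agents 15 mg/kg as suspension, indomethacin 10 mg/kg; vehicle 10% Tween 80. Paw volume by plethysmometer before injection, then hourly for 4 h. Edema % = (Vt−Vc)/Vc; inhibition % = (Ec−Et)/Ec. Potency taken relative to indomethacin. Means ± SE.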

Assay [2] relates to Rattus norvegicus. The assay is described as follows: Antiinflammatory activity against carrageenan-induced paw edema in Sprague-Dawley rat at 10 mg/kg, po after 1 hr. The assay is classed as functional. The essentials:
as §1
(In general: Carrageenan injected into the paw causes an acute inflammation.)

Assay [3] has as its system Rattus norvegicus. The assay is described as follows: Antiinflammatory activity against carrageenan-induced paw edema in Sprague-Dawley rat at 10 mg/kg, po after 2 hrs. The assay is classed as functional. The essentials: as §1
Assay [4] relates to Rattus norvegicus. The assay is described as follows: Antiinflammatory activity against carrageenan-induced paw edema in Sprague-Dawley rat at 10 mg/kg, po after 3 hrs. It counts as functional. The essentials: as §1
In assay [5] the test system is Mus musculus. The assay is described as follows: Analgesic activity in Swiss albino mouse assessed as reaction time at 100 mg/kg, po after 30 mins by hot plate test. It counts as functional. A digest of the protocol: (§2)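 Mice of both sexes, 25–30 g, on a hot plate at 53 ± 0.5 °C; reaction time taken to hind-paw lick or jump, 60 s cut-off. Baseline read before dosing. Oral dosing in 10% v/v Tween 80 in water: test agents 15 mg/kg, acetylsalicylic acid 100 mg/kg. Re-read at 15, 30, 60 and 90 min; means ± SE.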
In general terms: Thermal pain tests record how soon the animal reacts.

Assay [6] deals with Mus musculus. The assay is described as follows: Analgesic activity in Swiss albino mouse assessed as reaction time at 100 mg/kg, po after 60 mins by hot plate test. The assay is classed as functional. The essentials: as §2
The test system of assay [7] is Mus musculus. In words: Analgesic activity in Swiss albino mouse assessed as reaction time at 100 mg/kg, po after 90 mins by hot plate test. The assay is classed as functional. The essentials: as §2
Assay [8] relates to Mus musculus. In words: Analgesic activity against acetic acid-induced abdominal constriction in Swiss albino mouse at 100 mg/kg, po after 20 mins by writhing test. It counts as functional, Abdomen. A digest of the protocol: (§3)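 Mice of both sexes, 25–30 g, dosed orally in 10% v/v Tween 80 in water. Test agents were given at 15 mg/kg and acetylsalicylic acid at 100 mg/kg. 30 min later, 0.7% acetic acid (10 ml/kg) ip. Writhes counted over 20 min; six per group. % protection = (control mean − treated mean)/control mean ×100; means ± SE.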
Background: Writhing tests count abdominal constrictions after an irritant is injected.

Assay [9] concerns Mus musculus. The assay is described as follows: Analgesic activity in Swiss albino mouse assessed as reaction time at 15 mg/kg, po after 30 mins by hot plate test. It counts as functional. A digest of the protocol: as §2
Assay [10] has as its system Mus musculus. In words: Analgesic activity in Swiss albino mouse assessed as reaction time at 15 mg/kg, po after 60 mins by hot plate test. It counts as functional. A digest of the protocol: as §2
Assay [11] has as its system Mus musculus. The assay is described as follows: Analgesic activity in Swiss albino mouse assessed as reaction time at 15 mg/kg, po after 90 mins by hot plate test. The assay is classed as functional. A digest of the protocol: as §2
For assay [12], the system named is Mus musculus. In words: Analgesic activity against acetic acid-induced abdominal constriction in Swiss albino mouse at 15 mg/kg, po after 20 mins by writhing test. It counts as functional, Abdomen. A digest of the protocol: as §3
Assay [13] concerns Mus musculus. The assay is described as follows: Analgesic activity against acetic acid-induced abdominal constriction in Swiss albino mouse at 15 mg/kg, po after 20 mins by writhing test relative to acetylsalicylic acid. The assay is classed as functional, Abdomen. The essentials:
as §3

Assay [14] deals with Escherichia coli. The assay is described as follows: Antimicrobial activity against Escherichia coli at 50 ug/disk after 24 to 28 hrs. The assay is classed as functional. To be noted: read-out: IZ. A digest of the protocol:
(§4)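 Agar disk diffusion: 5 mm paper disks loaded with 50 µg/disk in DMSO. Inhibition zones read after 24–28 h at 37 °C for bacteria, or 5 days at 28 °C for clinical Candida isolates grown on Sabouraud dextrose agar. Zone graded 6–10 mm slight, 11–15 mm moderate, >15 mm high. Reference disks: nalidixic acid 30 µg, nystatin 100 U.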

Assay [15] has as its system Klebsiella pneumoniae. The assay is described as follows: Antimicrobial activity against Klebsiella pneumoniae at 50 ug/disk after 24 to 28 hrs. The assay is classed as functional. The conditions noted are these: read-out: IZ. A digest of the protocol:
as §4

Assay [16] deals with Pseudomonas aeruginosa. In words: Antimicrobial activity against Pseudomonas aeruginosa at 50 ug/disk after 24 to 28 hrs. The conditions noted are these: read-out: IZ. It counts as functional. The essentials:
as §4

Assay [17] has as its system Staphylococcus aureus. In words: Antimicrobial activity against Staphylococcus aureus at 50 ug/disk after 24 to 28 hrs. It counts as functional. The conditions noted are these: read-out: IZ. A digest of the protocol:
as §4

Assay [18] deals with Candida albicans. The assay is described as follows: Antimicrobial activity against Candida albicans at 50 ug/disk after 5 days. The assay is classed as functional. To be noted: 120 h, read-out: IZ. A digest of the protocol:
as §4

Assay [19] concerns Nakaseomyces glabratus. The assay is described as follows: Antimicrobial activity against Candida glabrata at 50 ug/disk after 5 days. It counts as functional. The conditions noted are these: 120 h, read-out: IZ. A digest of the protocol:
as §4

The subject of assay [20] is Escherichia coli. The assay is described as follows: Antimicrobial activity against Escherichia coli. The assay is classed as functional. The essentials: (§5)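 MIC found by disk diffusion using disks carrying varying amounts of compound per disk, in DMSO. Incubated 24–28 h at 37 °C for bacteria and 5 days at 28 °C for Candida. MIC given in µg/disk.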
Assay [21] deals with Klebsiella pneumoniae. In words: Antimicrobial activity against Klebsiella pneumoniae. The assay is classed as functional. The essentials:
as §5

Assay [22] deals with Pseudomonas aeruginosa. The assay is described as follows: Antimicrobial activity against Pseudomonas aeruginosa. The assay is classed as functional. A digest of the protocol:
as §5

The subject of assay [23] is Staphylococcus aureus. In words: Antimicrobial activity against Staphylococcus aureus. It counts as functional. The essentials: as §5
Assay [24] has as its system Candida albicans. The assay is described as follows: Antimicrobial activity against Candida albicans. The assay is classed as functional. A digest of the protocol:
as §5

Assay [25] concerns Rattus norvegicus. The assay is described as follows: Antiinflammatory activity against carrageenan-induced paw edema in Sprague-Dawley rat at 15 mg/kg, po after 1 hr. It counts as functional. A digest of the protocol: as §1
For assay [26], the system named is Rattus norvegicus. The assay is described as follows: Antiinflammatory activity against carrageenan-induced paw edema in Sprague-Dawley rat at 15 mg/kg, po relative to indomethacin after 1 hr. The assay is classed as functional. A digest of the protocol: as §1
Assay [27] concerns Rattus norvegicus. In words: Antiinflammatory activity against carrageenan-induced paw edema in Sprague-Dawley rat at 15 mg/kg, po after 2 hrs. It counts as functional. The essentials:
as §1

Assay [28] concerns Rattus norvegicus. The assay is described as follows: Antiinflammatory activity against carrageenan-induced paw edema in Sprague-Dawley rat at 15 mg/kg, po relative to indomethacin after 2 hrs. It counts as functional. A digest of the protocol: as §1
Assay [29] deals with Rattus norvegicus. In words: Antiinflammatory activity against carrageenan-induced paw edema in Sprague-Dawley rat at 15 mg/kg, po after 3 hrs. The assay is classed as functional. The essentials:
as §1

Assay [30] relates to Rattus norvegicus. The assay is described as follows: Antiinflammatory activity against carrageenan-induced paw edema in Sprague-Dawley rat at 15 mg/kg, po relative to indomethacin after 3 hrs. It counts as functional. The essentials:
as §1

The subject of assay [31] is Rattus norvegicus. In words: Antiinflammatory activity against carrageenan-induced paw edema in Sprague-Dawley rat at 15 mg/kg, po after 4 hrs. It counts as functional. A digest of the protocol: as §1
Assay [32] relates to Rattus norvegicus. The assay is described as follows: Antiinflammatory activity against carrageenan-induced paw edema in Sprague-Dawley rat at 15 mg/kg, po relative to indomethacin after 4 hrs. The assay is classed as functional. A digest of the protocol: as §1

On to `COc1ccc2c(c1)c(CC(=O)O)c(C)n2C(=O)c1ccc(Cl)cc1` [INDOMETHACIN], for which the inhibition in vivo at 10 mg/kg came out at 46.4% in assay [1], 56.9% in [2], 58.2% in [3] and 42.6% in assay [4].

For the compound `CC(=O)Oc1ccccc1C(=O)O` [ASPIRIN], the Time came to 10.03 s in [5], 11.39 s in assay [6] and 13.15 s in [7]. The compound also showed an Activity in assay [8] of 51.7%.

`CC(=O)NNc1nc2nc3c(c(-c4ccccc4)c2c(=O)[nH]1)CCCC3`: the values for the Time in [9], in assay [10] and in [11] were 8.62 s, 8.06 s and 9.22 s, respectively. In addition, the Activity in assay [12] was 60.4%; in [13], 116.83%. Besides, the zone of inhibition at 50 µg/disc came out at 20 mm in assay [14]; 18 mm in assay [15]; 22 mm in [16]; 19 mm in assay [17]; 17 mm in assay [18]; 16 mm in [19]. The MIC in assay [20] amounted to 20 µg; in assay [21], 20 µg; in assay [22], 20 µg; in assay [23] it was 20 µg; in assay [24] it was 50 µg. Moreover, the inhibition in vivo at 15 mg/kg in [25] is 25.9%; in [26], 45.5%; in assay [27] it was 22.8%; in [28], 39.2%; in assay [29], 23.9%; in [30], 55.9%. In addition, the inhibition in vivo at 15 mg/kg in assay [31] came out at 21.8%; in assay [32], 46.9%.
